Experimental findings from ChEMBL document CHEMBL1667846, “Optimization of a novel class of benzimidazole-based farnesoid X receptor (FXR) agonists to improve physicochemical and ADME properties” (Bioorg Med Chem Lett, 2011) are described below.

As a reminder, the logD is lipophilicity at a set pH, counting ionised and neutral species. Read a high logD as a more lipophilic compound. What is called solubility is the dissolved amount per volume that the medium holds. As a reminder, the AUC is concentration integrated over time. A lower AUC goes with less exposure. What is called bioavailability is dose-corrected exposure relative to a reference, in per cent. Lower therefore signals poor availability.

Values after ≈ are worked out from the molar mass of the structure shown.

Data set [1] in a line: Lipophilicity log D of the compound at pH 7.4. The following applies: buffer. It counts as physicochemical. A digest of the protocol:
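Lipophilicity measured as log D at pH 7.4.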

Data set [2] in a line: Solubility of the compound in 0.05 M phosphate buffer at pH 6.5. It counts as physicochemical.
The nature of data set [3]: Cmax in Wistar rat at 2 mg/kg, iv or 5 mg/kg, po. It counts as ADME, organism-based. The following applies: in vivo. The method in brief:
(§1)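 Male C57BL/6 mice (4 mg/kg iv, 10 mg/kg po) and male Wistar rats (2 mg/kg iv, 5 mg/kg po), single doses. Oral vehicle was 7.5% gelatin in 0.62% aqueous NaCl. Intravenous vehicle was 30% N-methylpyrrolidinone in aqueous 100 mM TRIS buffer pH 8.5. Reported parameters were Cl, Cmax/dose, Vss, AUC/dose, t1/2 and oral bioavailability F.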

The nature of data set [4]: Volume of distribution at steady state in Wistar rat at 2 mg/kg, iv or 5 mg/kg, po. In kind it is ADME, organism-based. The settings on record: in vivo, read-out: Vdss. A digest of the protocol:
as §1

Data set [5] in a line: Volume of distribution at steady state in C57BL/6 mouse at 4 mg/kg, iv. It counts as ADME, organism-based. More on the design: dose 4 mg/kg, route intravenous. The settings on record: in vivo, read-out: Vdss. The method in brief:
as §1

A short description of data set [6]: Cmax in C57BL/6 mouse at 4 mg/kg, iv or 10 mg/kg, po. It counts as ADME, organism-based. The following applies: in vivo. The method in brief: as §1
Data set [7] can be described thus: AUC in Wistar rat at 2 mg/kg, iv or 5 mg/kg, po. In kind it is ADME, organism-based. The settings on record: plasma. The method in brief: as §1
A short description of data set [8]: Oral bioavailability in C57BL/6 mouse at 4 mg/kg, iv or 10 mg/kg, po. In kind it is ADME, organism-based. The settings on record: in vivo. A digest of the protocol:
as §1

A short description of data set [9]: Oral bioavailability in Wistar rat at 2 mg/kg, iv or 5 mg/kg, po. The settings on record: in vivo. It counts as ADME, organism-based. A digest of the protocol:
as §1

The nature of data set [10]: AUC in C57BL/6 mouse at 4 mg/kg, iv or 10 mg/kg, po. In kind it is ADME, organism-based. The settings on record: plasma. The method in brief:
as §1

On to `O=C(N[C@H]1CC[C@H](C(=O)O)CC1)[C@H](C1CCCCC1)n1c(-c2ccc(Cl)cc2)nc2cc(F)c(F)cc21`, for which the logD in data set [1] is 2.49. The solubility in data set [2] came out at 395 µg/mL (≈ 745 µM).
The corresponding values for `O=C(Nc1ccc(OC2(C(=O)O)CC2)cc1F)[C@H](C1CCCCC1)n1c(-c2ccc(Cl)cc2)nc2cc(F)c(F)cc21` are 2.32 and 280 µg/mL (≈ 468 µM).
The corresponding values for `O=C(Nc1ccc(-c2nnn[nH]2)cc1F)[C@H](C1CCCCC1)n1c(-c2ccc(Cl)cc2)nc2cc(F)c(F)cc21` are 2.96 and 490 µg/mL (≈ 866 µM).
Regarding `O=C(O)c1ccc(NC(=O)[C@H](C2CCCCC2)n2c(-c3ccc(Cl)cc3)nc3cc(F)c(F)cc32)cc1`, the log distribution coefficient (logD) in data set [1] was 3.06. In data set [2], this molecule registered a solubility of 88 µg/mL (≈ 168 µM).
For `O=C(N[C@H]1CC[C@H](O)CC1)[C@H](C1CCCCC1)n1c(-c2ccc(Cl)cc2)nc2cc(F)c(F)cc21` the same measures were above 4 and 17 µg/mL (≈ 33.9 µM).
The corresponding values for `O=C(O)c1ccc(NC(=O)[C@H](C2CCCCC2)n2c(-c3ccc(Cl)cc3)nc3ccccc32)c(C(F)(F)F)c1` are 2.34 and 175 µg/mL (≈ 315 µM).
The corresponding values for `COc1ccc(-c2nc3cc(F)c(F)cc3n2[C@H](C(=O)N[C@H]2CC[C@H](C(=O)O)CC2)C2CCCCC2)c(OC)n1` are 1.91 and 465 µg/mL (≈ 835 µM).
In turn, `O=C(O)c1ccc(NC(=O)[C@H](C2CCCCC2)n2c(-c3ccc(Cl)cc3)nc3cc(F)c(F)cc32)c(Cl)c1` gave a log distribution coefficient (logD) in [1] of 2.98. Moreover, the solubility in [2] worked out at 51 µg/mL (≈ 91.3 µM).
For the molecule `Cc1cc(C(=O)O)ccc1NC(=O)[C@H](C1CCCCC1)n1c(-c2ccc(Cl)cc2)nc2cc(F)c(F)cc21`, in [1], the logD is 2.83. The molecule further registered a solubility in [2] of 32 µg/mL (≈ 59.5 µM).
In [1], `O=C(O)c1ccc(NC(=O)[C@H](C2CCCCC2)n2c(-c3ccc(Cl)cc3)nc3cc(F)c(F)cc32)c(F)c1` yielded a logD of 2.66. The results for the Cmax/dose in [3] and in data set [6] were 270 ng/mL and 205 ng/mL, respectively. Moreover, the Vd in data set [4] came out at 0.62 L/kg; in data set [5], 1.24 L/kg. In addition, the AUC in [7] amounted to 3030 ng·h/mL; in data set [10] it was 5430 ng·h/mL. Also, the bioavailability in [8] amounted to 33%; in data set [9], 59%. The solubility in data set [2] stood at 115 µg/mL (≈ 212 µM).
Turning to `O=C(NC1CCCCC1)[C@H](C1CCCCC1)n1c(-c2ccc(Cl)cc2)nc2cc(F)c(Cl)cc21`, the log distribution coefficient (logD) in [1] was above 4. The solubility in [2] is below 1 µg/mL.
Consider `O=C(NC1CCCCC1)[C@H](C1CCCCC1)n1c(-c2ccc(Cl)cc2)nc2cc(F)c(F)cc21`, for which the logD in data set [1] is above 4. The molecule further gave a solubility in [2] below 1 µg/mL.
